Columns and labels:
Rattus norvegicus [1] = species on record: Rattus norvegicus; assay: Percentage residual insulin secretion at 10 uM dose from pancreatic islets incubated in the presence of 16.7 mM glucose; format: functional
Summary of the method: (§1)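 Islets from fed Wistar rats (180–220 g), groups of 10, preincubated 30 min at 37 °C in salt medium with 2.8 mM glucose and 0.5% dialyzed albumin under O2/CO2. Then incubated 90 min at 37 °C with 16.7 mM glucose plus drug. Insulin measured by radioimmunoassay against a rat insulin standard; reported as percentage residual release.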

Rattus norvegicus [2] = species on record: Rattus norvegicus; assay: In vitro inhibition of 30 mM KCl-induced contraction of rat aorta rings.; format: functional
Rattus norvegicus [3] = species on record: Rattus norvegicus; assay: Percentage residual insulin secretion at 1 uM dose from pancreatic islets incubated in the presence of 16.7 mM glucose; format: functional; summary of the method: as §1
Rattus norvegicus [4] = species on record: Rattus norvegicus; assay: In vitro percentage residual insulin secretion at 50 uM dose from rat pancreatic islets incubated in the presence of 16.7 mM glucose.; format: functional; summary of the method: as §1
Cavia porcellus = species on record: Cavia porcellus; assay: In vitro inhibition electrically stimulated guinea pig ileum segment contraction.; format: functional
Summary of the method: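 Coaxial electrical stimulation with rectangular pulses (0.5 ms, 0.1 Hz, 5–25 V); isometric contraction recording. Drugs added at increasing concentrations until maximal effect.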

Rattus norvegicus [5] = species on record: Rattus norvegicus; assay: Myorelaxant activity as percentage residual contractile activity in rat uterus at 10 uM concentration.; format: functional
Summary of the method: (§2)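 Uterus from fed Wistar rats (150–200 g) pretreated the day before with diethylstilboestrol dipropionate i.m. Tissue superfused at 37 °C. Contractions induced by 20 mU oxytocin injections at 10 min intervals, scored as AUC. Baseline (100%) is the mean of the last three constant responses. Each drug concentration tested with at least three injections; mean AUC expressed as percent of the drug-free response.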

Rattus norvegicus [6] = species on record: Rattus norvegicus; assay: Myorelaxant activity as percentage residual contractile activity in rat uterus at 50 uM concentration.; format: functional; summary of the method: as §2
Rattus norvegicus [7] = species on record: Rattus norvegicus; assay: Myorelaxant activity in rat aorta in the presence 80 mM KCL.; format: functional
Summary of the method: (§3)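 Endothelium-denuded transverse aortic rings (3–4 mm) from fed Wistar rats (250–300 g) held under 2 g tension in Krebs-bicarbonate at 37 °C, 95% O2/5% CO2. After 60 min equilibration, contracted with 30 mM or 80 mM KCl; drugs added cumulatively to maximal relaxation, with or without glibenclamide throughout (1 or 10 μM).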

[8] = Myorelaxant activity in rat aorta with 1 uM glibenclamide and 30 mM KCL; format: functional, tissue-based; summary of the method: as §3
[9] = Myorelaxant activity in rat aorta with 10 uM glibenclamide and 30 mM KCL; format: functional, tissue-based; summary of the method: as §3

| SMILES | IC50 (Rattus norvegicus [2]) | IC50 (Cavia porcellus) | IC50 (Rattus norvegicus [7]) | IC50 [8] | IC50 [9] | Secretion (Rattus norvegicus [1]) | Secretion (Rattus norvegicus [3]) | Secretion (Rattus norvegicus [4]) | Activity (Rattus norvegicus [5]) | Activity (Rattus norvegicus [6]) |
| --- | --- | --- | --- | --- | --- | --- | --- | --- | --- | --- |
| CC(C)Nc1nc(O)c2ccccc2n1 | 67.3 µM |  |  |  |  |  |  | 45.6% |  |  |
| C[C@@H](Nc1nc(O)c2cc(Cl)ccc2n1)C1CCCCC1 | 5.6 µM | 8.2 µM | 18.1 µM | > 30 µM | > 30 µM | 62.1% |  | 16.5% | 108% | 90.7% |
| CC1=Nc2ccc(Cl)cc2S(=O)(=O)N1 [DIAZOXIDE] | 19.3 µM | > 300 µM | > 300 µM | 85.8 µM | 163 µM | 70% | 78.9% | 28.8% | 93.8% | 76.3% |
| Oc1nc(NCc2ccccc2)nc2ccccc12 | 43.7 µM |  |  |  |  |  |  | 61.8% | 97.2% | 47.4% |
| CC(C)Nc1nc(O)c2cc(I)ccc2n1 | 12.1 µM | 44.1 µM | 37.2 µM | 37.3 µM | 46.4 µM | 90.9% | 93.7% | 12.2% | 77.6% | 41% |
| Oc1nc(NCc2ccccc2)nc2ccc(Cl)cc12 |  | 13.3 µM |  |  |  |  |  | 82.5% | 94.8% | 98.1% |
| CCC(C)Nc1nc(O)c2cc(I)ccc2n1 (configuration not stated) | 8.9 µM | 23.6 µM |  |  |  | 77.5% | 94.9% | 11.2% |  |  |
| CC(C)C(C)Nc1nc(O)c2cc(Cl)ccc2n1 (configuration not stated) | 16.3 µM | 59.2 µM |  |  |  | 61.9% | 81.3% | 10.2% |  |  |
| CCC(C)Nc1nc(O)c2cc(Cl)ccc2n1 (configuration not stated) | 13.8 µM | 44.7 µM |  |  |  | 53.2% | 84.9% | 6% |  |  |
| Oc1nc(NCc2ccccc2)nc2ccc(Br)cc12 | 7.6 µM |  |  |  |  |  |  | 75.7% | 76.8% | 76.6% |
| CC(Nc1nc(O)c2ccccc2n1)C(C)(C)C (configuration not stated) | 12.4 µM |  |  |  |  |  |  | 50.9% |  |  |
| CC(C)C(C)NC1=NS(=O)(=O)c2cnccc2N1 (configuration not stated) | 154 µM | > 300 µM |  |  |  | 26.8% | 70.5% | 7.1% |  |  |
| CC(C)Nc1nc(O)c2cc(Cl)ccc2n1 | 17.3 µM | 74.1 µM | 34.3 µM |  |  | 55.1% | 80.7% | 6.6% | 78.7% | 61% |

The next lines start with results.

| IC50 (Rattus norvegicus [2]) | IC50 (Cavia porcellus) | IC50 (Rattus norvegicus [7]) | IC50 [8] | IC50 [9] | SMILES | Secretion (Rattus norvegicus [1]) | Secretion (Rattus norvegicus [3]) | Secretion (Rattus norvegicus [4]) | Activity (Rattus norvegicus [5]) | Activity (Rattus norvegicus [6]) |
| --- | --- | --- | --- | --- | --- | --- | --- | --- | --- | --- |
| 4.1 µM | 30.4 µM |  |  |  | CC(C)C(C)Nc1nc(O)c2cc(I)ccc2n1 (configuration not stated) | 87.7% | 94.7% | 30.6% |  |  |
| 2.1 µM | 15.1 µM |  |  |  | C[C@H](Nc1nc(O)c2cc(Cl)ccc2n1)C1CCCCC1 | 43.6% |  | 8.9% | 102% | 66.5% |
| 2.8 µM | 20.2 µM |  |  |  | C[C@@H](Nc1nc(O)c2cc(Cl)ccc2n1)c1ccccc1 |  |  | 35% | 120% | 46.5% |
| 2.2 µM | 23.9 µM |  |  |  | Oc1nc(NCC2CCCCC2)nc2ccc(Cl)cc12 | 90.1% |  | 26.5% | 86% | 80.3% |
| 1.7 µM | 13.2 µM |  |  |  | C[C@H](Nc1nc(O)c2cc(Cl)ccc2n1)c1ccccc1 | 76.9% |  | 12.9% | 92.4% | 44.9% |
| 3.9 µM | 26 µM |  |  |  | Oc1nc(NCC2CCCCC2)nc2ccc(I)cc12 | 65.4% |  | 10% | 96.8% | 97.9% |
| 0.5 µM | 9.2 µM | 16 µM | 10.4 µM | 42.5 µM | CC(N/C(=N\C#N)Nc1ccncc1)C(C)(C)C (configuration not stated) [PINACIDIL ANHYDROUS] | 96% | 97.8% | 92.1% | 58.1% | 35.5% |
| 1.4 µM | 8.7 µM |  |  |  | Oc1nc(NCc2ccccc2)nc2ccc(I)cc12 |  |  | 82.8% | 106% | 106% |
